ChEMBL document CHEMBL4765395, “Design, diversity-oriented synthesis and biological evaluation of novel heterocycle derivatives as non-nucleoside HBV capsid protein inhibitors” (Eur J Med Chem, 2020)
The source made the active and inactive calls. No cut-off for these calls is given here.

Columns and labels:
HepG2 2.2.15 [1] = assay: Cytotoxicity against human HepG2.2.15 cells assessed as reduction in cell viability at 100 uM incubated for 4 days prior to compound washout followed by compound addition and measured after 4 days by CCK8 assay relative to control; assay type: cell-based; settings: hepg2 2.2.15, 192 h, time 8 day
In short: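 Three wells of 4000 HepG2.2.15 cells per well received a single 100 µM concentration for 8 days, with medium replaced on day 4. CCK-8 (10%) was added 0.5 h before the end, and OD was read at 450 and 630 nm. Percent cell death was calculated against untreated cells.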

Hepatitis B virus [2] = assay: Antiviral activity against HBV infected in human HepG2.2.15 cells assessed as […] at 100 uM incubated for 4 days prior to compound washout followed by compound addition and measured after 4 days by fluorogenic probe based RT-qPCR analysis relative to control; assay type: functional; settings: for inhibition at 100 µM: HepG2.2.15, 192 h, time 8 day; for inhibition: time 8.0 day
Hepatitis B virus [3] = assay: Antiviral activity against HBV infected in human HepG2.2.15 cells assessed as reduction in intracellular viral DNA level at 20 uM incubated for 4 days prior to compound washout followed by compound addition and measured after 4 days by fluorogenic probe based RT-qPCR analysis relative to control; assay type: functional; settings: for inhibition: time 8.0 day; for inhibition at 20 µM: HepG2.2.15, 192 h, time 8 day
HepG2 2.2.15 [4] = assay: Cytotoxicity against human HepG2.2.15 cells assessed as reduction in cell viability at 20 uM incubated for 4 days prior to compound washout followed by compound addition and measured after 4 days by CCK8 assay relative to control; assay type: cell-based; settings: hepg2 2.2.15, 192 h, time 8 day
[5] = Selectivity index, ratio of CC50 for human HepG2.2.15 cells to IC50 for antiviral activity against HBV infected in human HepG2.2.15 cells assessed as reduction in HBeAg secretion; assay type: toxicity, cell-based; settings: read-out: Ratio CC50/IC50
Hepatitis B virus [6] = assay: Antiviral activity against HBV infected in human HepG2.2.15 cells assessed as […] incubated for 4 days prior to compound washout followed by compound addition and measured after 4 days by fluorogenic probe based RT-qPCR analysis; assay type: functional, organism-based
[7] = Cytotoxicity against human HepG2.2.15 cells assessed as reduction in cell viability incubated for 4 days prior to compound washout followed by compound addition and measured after 4 days by […]; assay type: cell-based, HepG2 2.2.15; settings: time 8 day
Hepatitis B virus [8] = assay: Antiviral activity against HBV infected in human HepG2.2.15 cells assessed as reduction in HBsAg secretion incubated for 4 days prior to compound washout followed by compound addition and measured after 4 days by ELISA; assay type: functional, organism-based
In short: (§1)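 Five doses (100, 20, 4, 0.8, 0.16 µM) were added in triplicate to HepG2.2.15 cultures for 8 days, with fresh medium on day 4 and untreated controls. Day-8 supernatants were assayed for HBsAg and HBeAg by ELISA kit with absorbance read-out. IC50 is the concentration giving 50% inhibition of antigen secretion.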

Hepatitis B virus [9] = assay: Antiviral activity against HBV infected in human HepG2.2.15 cells assessed as reduction in intracellular viral DNA level incubated for 8 days by fluorogenic probe based RT-qPCR analysis; settings: HepG2.2.15, 192 h
[10] = Selectivity index, ratio of CC50 for human HepG2.2.15 cells to IC50 for antiviral activity against HBV infected in human HepG2.2.15 cells assessed as reduction in HBsAg secretion; assay type: toxicity, cell-based; settings: read-out: Ratio CC50/IC50
Hepatitis B virus [11] = assay: Antiviral activity against HBV infected in human HepG2.2.15 cells assessed as reduction in HBeAg secretion incubated for 4 days prior to compound washout followed by compound addition and measured after 4 days by ELISA; assay type: functional, organism-based; in short: as §1
[12] = Cytotoxicity against human HepG2.2.15 cells assessed as reduction in cell viability incubated for 4 days prior to compound washout followed by compound addition and measured after 4 days by CCK8 assay; assay type: cell-based, HepG2 2.2.15; settings: time 8 day
In short: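 Cytotoxicity in HepG2.2.15 cells was measured with five doses (100, 20, 4, 0.8, 0.16 µM) over 8 days, with medium changed on day 4. CCK-8 (10%) was added 0.5 h before the end, OD was read at 450/630 nm, and CC50 is the concentration killing 50% of cells against untreated controls.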

Hepatitis B virus [13] = assay: Binding affinity to recombinant HBV capsid protein assessed as response value at 100 uM by surface plasmon resonance analysis (reference value: 14.56)
In short: (§2)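 Recombinant HBV capsid protein purified and amine-coupled to a CM5 sensor chip. Six doses of test compound run with running buffer containing 5% DMSO, plus eight solvent-calibration solutions and 50% DMSO solution. Samples centrifuged 15 min before loading. PBS and NaAc-HAc buffers used. Binding read as SPR response.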

Hepatitis B virus [14] = assay: Binding affinity to recombinant HBV capsid protein assessed as response value at 50 uM by surface plasmon resonance analysis (reference value: 14.56); in short: as §2
[15] = Selectivity index, ratio of CC50 for human HepG2.2.15 cells to IC50 for antiviral activity against HBV infected in human HepG2.2.15 cells assessed as reduction in intracellular viral DNA level; assay type: toxicity, cell-based; settings: read-out: Ratio CC50/IC50
Hepatitis B virus [16] = assay: Binding affinity to recombinant HBV capsid protein assessed as response value at 12.5 uM by surface plasmon resonance analysis (reference value: 14.56); in short: as §2
Hepatitis B virus [17] = assay: Binding affinity to recombinant HBV capsid protein assessed as response value at 25 uM by surface plasmon resonance analysis (reference value: 14.56); in short: as §2
[18] = (§3) Binding affinity to recombinant HBV capsid protein by surface plasmon resonance analysis; design: species or system Hepatitis B virus; in short: as §2
Hepatitis B virus [19] = assay: as §3; in short: as §2
Hepatitis B virus [20] = assay: Binding affinity to recombinant HBV capsid protein assessed as response value at 6.25 uM by surface plasmon resonance analysis (reference value: 14.56); in short: as §2
HepG2 2.2.15 [21] = assay: Cytotoxicity against human HepG2.2.15 cells assessed as reduction in cell viability at 50 uM incubated for 4 days prior to compound washout followed by compound addition and measured after 4 days by CCK8 assay relative to control; assay type: cell-based; settings: hepg2 2.2.15, 192 h, time 8 day
Hepatitis B virus [22] = assay: Antiviral activity against HBV infected in human HepG2.2.15 cells assessed as reduction in intracellular viral DNA level at 50 uM incubated for 4 days prior to compound washout followed by compound addition and measured after 4 days by fluorogenic probe based RT-qPCR analysis relative to control; assay type: functional; settings: for inhibition at 50 µM: HepG2.2.15, 192 h, time 8 day

## O=C(NCc1ccc(F)cc1Cl)c1cn(-c2nccs2)nc1NCc1ccccc1
HepG2 2.2.15 [1]
  Activity: 29.2%
Hepatitis B virus [2]
  inhibition at 100 µM: 41.6%

## CC(C)Cc1nc(NS(=O)(=O)c2ccc(F)cc2)sc1C(=O)NCc1ccc(F)cc1
Hepatitis B virus [3]
  inhibition: inactive
HepG2 2.2.15 [4]
  Activity: 17.5%

## CC(C)Cc1sc(-c2nccs2)nc1C(=O)NCc1ccc(F)cc1
[5]
  selectivity ratio: 1.9
Hepatitis B virus [6]
  IC50: 2.3 µM
[7]
  CC50 at 192 h: 50.4 µM
Hepatitis B virus [8]
  IC50: 31.7 µM
Hepatitis B virus [9]
  IC50: 1.33 µM
[10]
  selectivity ratio: 1.9
Hepatitis B virus [11]
  IC50: 31.7 µM
[12]
  CC50 at 192 h: 59.2 µM
Hepatitis B virus [13]
  Activity: 63.5 RU
Hepatitis B virus [14]
  Activity: 41.4 RU
[15]
  selectivity ratio: 25.7
HepG2 2.2.15 [1]
  Activity: 98.8%
Hepatitis B virus [16]
  Activity: 23.9 RU
Hepatitis B virus [17]
  Activity: 38.4 RU
[18]
  Kd: 50.6 µM
Hepatitis B virus [19]
  Activity: Dose-dependent effect
Hepatitis B virus [20]
  Activity: 17.7 RU
Hepatitis B virus [2]
  inhibition at 100 µM: 97.3%

## Nc1ccn([C@@H]2CS[C@H](CO)O2)c(=O)n1 [LAMIVUDINE]
Hepatitis B virus [6]
  IC50: 0.6 µM
Hepatitis B virus [8]
  IC50: > 100 µM
Hepatitis B virus [11]
  IC50: > 100 µM
[12]
  CC50 at 192 h: > 100 µM
[15]
  selectivity ratio: > 167
HepG2 2.2.15 [1]
  Activity: 12.7%
Hepatitis B virus [2]
  inhibition at 100 µM: 87.9%

## CCOC(=O)c1cn(-c2cccc(F)c2)nc1NC
HepG2 2.2.15 [1]
  Activity: 5.7%
Hepatitis B virus [2]
  inhibition: inactive

## CC(C)Cc1nc(-c2cccc(F)c2)ncc1C(=O)NCc1ccc(F)cc1
HepG2 2.2.15 [21]
  Activity: Non-Toxic
Hepatitis B virus [22]
  inhibition at 50 µM: 35.6%

## CC(C)Cc1nc(-c2cccs2)sc1C(=O)NCc1ccc(F)cc1
Hepatitis B virus [3]
  inhibition: inactive
HepG2 2.2.15 [4]
  Activity: 17.8%

## CCOC(=O)c1cn(-c2cccc(F)c2)nc1SC1CCCCC1
HepG2 2.2.15 [1]
  Activity: 18.1%
Hepatitis B virus [2]
  inhibition: inactive

## CC(C)Cc1sc(-c2nccs2)nc1C(=O)NCc1ccc(F)cc1F
[5]
  selectivity ratio: 1.5
Hepatitis B virus [6]
  IC50: 2.7 µM
Hepatitis B virus [8]
  IC50: 21 µM
[10]
  selectivity ratio: 2.2
Hepatitis B virus [11]
  IC50: 30.1 µM
[12]
  CC50 at 192 h: 45.4 µM
[15]
  selectivity ratio: 16.8
HepG2 2.2.15 [1]
  Activity: 24.9%
Hepatitis B virus [2]
  inhibition at 100 µM: 83.8%

## CC(C)Cc1nc(-c2cc3ccccc3s2)sc1C(=O)NCc1ccc(F)cc1
Hepatitis B virus [3]
  inhibition at 20 µM: 21.1%
HepG2 2.2.15 [4]
  Activity: Non-Toxic

## COC(=O)c1nc(-c2ccccc2OC)cnc1NC(=O)c1ccccc1
HepG2 2.2.15 [21]
  Activity: 5.7%
Hepatitis B virus [22]; time 8.0 day
  inhibition: inactive

## O=C(NCc1ccc(F)cc1F)c1cn(-c2nccs2)nc1NCc1ccccc1
HepG2 2.2.15 [1]
  Activity: 16.9%
Hepatitis B virus [2]
  inhibition at 100 µM: 32.9%

## CCOC(=O)c1cnc(-c2ccccc2)nc1CC(C)C
HepG2 2.2.15 [21]
  Activity: Non-Toxic
Hepatitis B virus [22]
  inhibition at 50 µM: 37.3%

## CC(C)Cc1nc(NC(=O)c2ccc(F)cc2)sc1C(=O)NCc1ccc(F)cc1
Hepatitis B virus [3]
  inhibition at 20 µM: 29.2%
HepG2 2.2.15 [4]
  Activity: 20.7%
